Measurements pooled from the literature.
Target: D(3) dopamine receptor (DRD3, Homo sapiens, UniProt P35462)
Method: radioligand

Structure (SMILES) | effect on | notes | Ki
CC1Cc2ccccc2N1C(=O)NCCCCN(C)[C@H]1CNc2ccccc2C1 (stereo partly drawn) | ligand displacement | cell membranes | 274 nM
O=C1c2ccccc2CCN1CCCCN1CCN(c2cccc(Cl)c2Cl)CC1 | ligand displacement | – | 1 nM
COc1ccc(CCC2=NCCN2CCc2ccccc2)cc1 | ligand displacement | – | > 10000 nM
C[C@@H]1Cc2ccccc2N1C(=O)NCCCCN(C)[C@@H]1Cc2cccc3[nH]c(=O)n(c23)C1 | ligand displacement | cell membranes | 300 nM
CCOc1c(O)cc(Br)c2c1CN1CCc3cc(OCC(F)F)c(O)cc3[C@@H]1C2 | cell-free assay | – | 1910 nM
CCCCN1CCC(COC(=O)c2ccc(N)c(OCF)c2)CC1 | cell-free assay | – | 3090 nM
COc1ccc2c(c1)C(=O)N(CCN1CCN(c3ccccc3OC)CC1)C2 | ligand displacement | – | 208 nM
Oc1cccc(CCC2=NCCN2CCc2ccccc2)c1 | ligand displacement | – | > 10000 nM
COc1ccccc1N1CCN(CCCCNC(=O)c2cc3cc(OCCF)ccc3[nH]2)CC1 | cell-free assay | – | 0.4 nM
CCN(CC)c1ccc(C2Nc3ccc(C(=O)c4ccccc4)cc3NC3=C2C(=O)CC(C)(C)C3)cc1 (stereo not drawn) | cell-free assay | – | > 10000 nM
CN(C[C@@H]1C[C@H]1CCNC(=O)c1cc2ccccc2[nH]1)[C@@H]1Cc2cccc3[nH]c(=O)n(c23)C1 | ligand displacement | cell membranes | 54.6 nM
Oc1ccc(CCC2=NCCN2CCc2ccccc2)cc1 | ligand displacement | – | 832 nM
